Test results: PubChem BioAssay
Active and inactive are the calls of the source.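 The calls were made as follows, unless noted: active = GFP response above 150% of the DMSO level; inconclusive = fewer than 70 events counted for a yeast strain; inactive = the rest.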

Key:
[1] = hit retest on RPL19A-GFP reporter strain – cell-based, S. cerevisiae, flow cytometry, cherry picks, mother/daughter gates, confirmation (AID 2270;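 active = GFP response below 50% of the DMSO control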); conditions: 3 h, at 10 µM, stronger effect = lower value, 100 = same GFP as DMSO wells
[2] = yeast TOR pathway reporter LAP4-GFP change – cell-based, cherry picks, flow cytometry, mother/daughter gates, confirmation (AID 2271;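 active = GFP response above 150% of the DMSO control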;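 also: ratio of sample to DMSO plate mean so 100% equals DMSO level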); conditions: S. cerevisiae LAP4-GFP strain, 3 h, at 10 µM, stronger effect = higher value, 100 means same as DMSO control
Method in brief: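 System: GFP-fusion yeast strain | Input: Yeast cells seeded at OD600 of 0.2 | Technique: HT flow cytometry, GFP fluorescence channel | Read-out: % GFP response vs DMSO | Dosing: Single test-compound dose, 10 µM final | Controls: Positive rapamycin (400 ng/mL), negative DMSO | Times: 3 h treatment at 30 °C with rotation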

[3] = TOR pathway reporter MEP2-GFP, retest of hits – S. cerevisiae, flow cytometry GFP, cherry picks, confirmation (AID 2272;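 active = GFP response above 150% of the DMSO control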;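 also: ratio of well signal to plate DMSO mean so 100% equals DMSO level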); conditions: S. cerevisiae MEP2-GFP strain, 3 h, at 10 µM, stronger effect = higher value
[4] = yeast AGP1-GFP fluorescence change, single-dose – cell-based, flow cytometry, S. cerevisiae, cherry picks, confirmation (AID 2273);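 also: median GFP channel fluorescence over the whole cell population gate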; conditions: S. cerevisiae AGP1-GFP strain, 3 h, at 10 µM
[5] = TOR pathway CIT2 reporter hit retest – S. cerevisiae, GFP fusion, cherry picks, mother/daughter gates, confirmation (AID 2274); conditions: S. cerevisiae CIT2-GFP strain, flow cytometry, 3 h, at 10 µM, stronger effect = higher value
[6] = measured here: daughter cell gate
[7] = measured here: mother cell gate
[8] = measured here: daughter cell gate response
[9] = measured here: mother cell gate response

Structure (SMILES) | GFP response vs DMSO [1] | GFP response vs DMSO [1, 6] | GFP response vs DMSO [1, 7] | GFP response relative to DMSO [2] | GFP response relative to DMSO [2, 8] | GFP response relative to DMSO [2, 9] | GFP response vs DMSO [3] | GFP response, % of DMSO [4] | GFP response, % of DMSO [5] | GFP response, % of DMSO [5, 6] | GFP response, % of DMSO [5, 7]
Brc1ccc2c(c1)OCCOCCOc1cc(Br)ccc1OCCOCCOCCO2 | 99% (inactive) | 98.4% | 96.9% | 126% (inactive) | 123% | 126% | 111% (inactive) | 92.7% (inactive) | 96.9% (inactive) | 97.2% | 93.8%
Cc1ccc(NN2C(=O)C=C(c3ccc(Cl)cc3)C2=O)cc1 | 83.9% (inactive) | 87.1% | 74.3% | 289% (active) | 117% | 280% | 111% (inactive) | 91.3% (inactive) | 96.9% (inactive) | 91.7% | 83.1%
Cc1cccc(CS(=O)(=O)c2ncc(Cl)c(C(=O)NCc3ccc4c(c3)OCO4)n2)c1 | 99.7% (inactive) | 99% | 102% | 90.2% (inactive) | 91% | 91.1% | 102% (inactive) | 98.7% (inactive) | 107% (inactive) | 105% | 108%
COCc1nnc(NC(=O)c2ccc(S(=O)(=O)N3CCCCCC3)cc2)o1 | 105% (inactive) | 99.8% | 105% | 105% (inactive) | 97.5% | 107% | 107% (inactive) | 101% (inactive) | 97.3% (inactive) | 97.4% | 96.8%
O=C(Nc1nc(-c2ccc(Cl)s2)cs1)c1cccs1 | 93.8% (inactive) | 91% | 93.7% | 113% (inactive) | 107% | 119% | 97.2% (inactive) | 98.8% (inactive) | 83.3% (inactive) | 85.2% | 82.6%
O=C1c2ccccc2C(=O)N1OS(=O)(=O)c1ccc(F)cc1 | 74% (inactive) | 89.4% | 61.9% | 127% (inactive) | 129% | 129% | 103% (inactive) | 102% (inactive) | 121% (inactive) | 103% | 99.7%
CCOc1ccc(Nc2ccc(C(=O)O)cc2[N+](=O)[O-])cc1 | 102% (inactive) | 98.4% | 104% | 101% (inactive) | 99.1% | 100% | 101% (inactive) | 97.8% (inactive) | 98.8% (inactive) | 95.6% | 96.8%
CCOC(=O)c1ccc(NC(=O)CCc2nc(-c3ccc(C)cc3)no2)cc1 | 101% (inactive) | 102% | 100% | 98.2% (inactive) | 99.1% | 98.4% | 107% (inactive) | 100% (inactive) | 91.5% (inactive) | 90.2% | 93.2%
COc1cc(C(=O)ON=C2C3CC4CC(C3)CC2C4)cc(OC)c1OC | 97.4% (inactive) | 97.6% | 95.6% | 108% (inactive) | 102% | 111% | 107% (inactive) | 61.1% (inactive) | 145% (inactive) | 136% | 147%
COc1ccc2ccccc2c1/C=N/Nc1cccc(C(=O)O)c1 | 99.4% (inactive) | 98.6% | 100% | 98.2% (inactive) | 99.1% | 98.4% | 105% (inactive) | 102% (inactive) | 103% (inactive) | 101% | 102%
Cc1ccc(-n2nnnc2C(Cl)(Cl)c2nnnn2-c2ccc(C)cc2)cc1 | 99.7% (inactive) | 98.8% | 98.6% | 136% (inactive) | 120% | 139% | 112% (inactive) | 100% (inactive) | 105% (inactive) | 106% | 100%
COc1cccc(CC(=O)OC(C)C(=O)Nc2ncc(Cl)cc2Cl)c1 (stereo not drawn) | 101% (inactive) | 99.8% | 101% | 96.2% (inactive) | 97.2% | 97.2% | 102% (inactive) | 91.1% (inactive) | 97.8% (inactive) | 98.1% | 95.5%
CC(=O)c1ccccc1NCC(=O)Nc1ccc(C)cc1 | 96.3% (inactive) | 95% | 96% | 99.8% (inactive) | 98.2% | 101% | 103% (inactive) | 100% (inactive) | 93.4% (inactive) | 95.2% | 92.8%
Cc1cccc(C)c1NC(=O)c1nc(S(=O)(=O)Cc2ccccc2)ncc1Cl | 97.1% (inactive) | 96.4% | 95.8% | 102% (inactive) | 101% | 101% | 101% (inactive) | 102% (inactive) | 94.4% (inactive) | 92.3% | 93.8%
CN(C)CCCNc1cc(C(C)(C)C)nc2c(-c3ccc(Cl)cc3)cnn12 | 93.6% (inactive) | 89% | 94.2% | 116% (inactive) | 107% | 118% | 114% (inactive) | 107% (inactive) | 93.1% (inactive) | 94% | 92.6%
Cc1c(O)nc(SC2CC(=O)N(c3ccccc3)C2=O)[nH]c1=O (stereo not drawn) | 96.4% (inactive) | 96.5% | 96.7% | 109% (inactive) | 101% | 107% | 99.5% (inactive) | 97.1% (inactive) | 96.4% (inactive) | 98.3% | 96.8%
O=C(Nc1ccccc1O)c1ccc(Cl)cc1 | 96.8% (inactive) | 95.6% | 96.6% | 98.7% (inactive) | 100% | 100% | 102% (inactive) | 97.8% (inactive) | 100% (inactive) | 99.7% | 98.7%

Structure (SMILES) | GFP response vs DMSO [1] | GFP response vs DMSO [1, 6] | GFP response vs DMSO [1, 7] | GFP response relative to DMSO [2] | GFP response relative to DMSO [2, 8] | GFP response relative to DMSO [2, 9] | GFP response vs DMSO [3] | GFP response, % of DMSO [4] | GFP response, % of DMSO [5] | GFP response, % of DMSO [5, 6] | GFP response, % of DMSO [5, 7]
CCCCOc1ccc(C(=O)N2CCN(c3ccc(N4CCOCC4)nn3)CC2)cc1 | 97.4% (inactive) | 99.1% | 94.9% | 97.9% (inactive) | 97.6% | 97.2% | 98.3% (inactive) | 97.2% (inactive) | 98.3% (inactive) | 101% | 98.5%
Cc1cc(O)c(C(=O)/C=C/c2ccc(Cl)cc2)c(=O)o1 | 97.2% (inactive) | 101% | 95.5% | 180% (active) | 156% | 180% | 110% (inactive) | 99.7% (inactive) | 95% (inactive) | 104% | 86.3%
CCCn1c(=O)c(C(=O)Nc2ccccc2)c(O)c2ccccc21 | 96.7% (inactive) | 96.4% | 95.6% | 100% (inactive) | 97.5% | 98.4% | 99.3% (inactive) | 96.6% (inactive) | 98.6% (inactive) | 95.8% | 97.1%
COc1cc(/C=C2\N=C(c3ccccc3)OC2=O)ccc1OC(C)=O | 94.9% (inactive) | 93.5% | 96.3% | 101% (inactive) | 98.2% | 102% | 112% (inactive) | 107% (inactive) | 113% (inactive) | 111% | 113%
O=C(Nc1nc(-c2ccc(F)cc2)cs1)c1cnccn1 | 97.8% (inactive) | 98.3% | 98.1% | 101% (inactive) | 97.9% | 101% | 110% (inactive) | 96.2% (inactive) | 105% (inactive) | 98.3% | 104%
Cc1ccc(-c2nc(NC(=O)c3nn(C)cc3[N+](=O)[O-])sc2C)cc1C | 101% (inactive) | 101% | 102% | 95.3% (inactive) | 92.2% | 99.5% | 97.5% (inactive) | 95.4% (inactive) | 93.5% (inactive) | 94.6% | 93.3%
O=C1c2ccsc2SCCN1Cc1ccc(Cl)cc1 | 93.6% (inactive) | 86% | 97% | 135% (inactive) | 128% | 144% | 91.3% (inactive) | 93.9% (inactive) | 82.2% (inactive) | 80.1% | 82.6%
Cc1ccc(-c2ccc(CCC(=O)O)o2)cc1 | 102% (inactive) | 95.9% | 101% | 147% (inactive) | 139% | 150% | 95.7% (inactive) | 94.8% (inactive) | 90% (inactive) | 85% | 90.2%
CC(=O)Nc1cccc(C(=O)/C=C/c2ccc(C)cc2)c1 | 95.8% (inactive) | 96.8% | 95.1% | 117% (inactive) | 115% | 120% | 110% (inactive) | 102% (inactive) | 103% (inactive) | 103% | 102%
CCCC(=O)c1ccc(N2CCN(C(=O)c3ccc(Br)cc3)CC2)c(F)c1 | 101% (inactive) | 95.9% | 94% | 102% (inactive) | 99.2% | 99.3% | 102% (inactive) | 100% (inactive) | 105% (inactive) | 105% | 99.7%
CCOC(=O)CNc1c(-c2ccc(O)cc2)nc2ccccn12 | 98.5% (inactive) | 99.3% | 98% | 100% (inactive) | 104% | 98.4% | 97.2% (inactive) | 104% (inactive) | 101% (inactive) | 103% | 103%
COc1ccc(C(=O)NC(=S)NNC(=O)c2cnccn2)cc1 | 99.3% (inactive) | 91.3% | 96% | 285% (active) | 176% | 262% | 114% (inactive) | 95.2% (inactive) | 104% (inactive) | 96.4% | 93.3%
Cc1ccc(S(=O)(=O)N(CC(=O)Nc2cccnc2)c2ccccc2C)cc1 | 104% (inactive) | 100% | 105% | 97% (inactive) | 95.9% | 97.3% | 105% (inactive) | 98.6% (inactive) | 94.4% (inactive) | 92% | 94.4%
N=C1/C(=C\c2ccc(Br)o2)C(=O)N=C2SC(CC(=O)N3CCCCC3)=NN12 | 97.4% (inactive) | 96.8% | 95.5% | 104% (inactive) | 103% | 102% | 103% (inactive) | 104% (inactive) | 107% (inactive) | 108% | 108%
Cc1ccn2c(NC3CCCCC3)c(C(C)C)nc2c1 | 99.4% (inactive) | 99.4% | 99.2% | 101% (inactive) | 101% | 100% | 100% (inactive) | 100% (inactive) | 101% (inactive) | 103% | 101%
Cc1ccc(S(=O)(=O)NCC23C=CC(O2)C2C(=O)N(c4ccccc4)C(=O)C23)cc1 (stereo not drawn) | 98.4% (inactive) | 98.9% | 98.7% | 96.7% (inactive) | 97.6% | 97.2% | 102% (inactive) | 99.9% (inactive) | 105% (inactive) | 105% | 104%
